From ChEMBL document CHEMBL1147042, “Modafinil enhances thalamocortical activity by increasing neuronal electrotonic coupling” (2007)
The source made the active and inactive calls. The calls are words filed in the database; no cut-off is given here.

Columns and labels:
Thalamocortex [1] = assay: Induction of 10-Hz shock-stimulated C57BL/6 mouse thalamocortical activity assessed as increase in slope of rising phase after 15 mins by voltage-sensitive dye imaging method; format: functional, Brain
Procedure, shortened: (§1)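 Thalamocortical slices (350–400) came from C57BL/6 mice of either sex, P7–20, anesthetized with pentobarbital 120 mg/kg i.p. Slices recovered at 35°C for ≥30 min, then sat in oxygenated ACSF (pH 7.4) at 32°C. They were stained with RH 414 or di-4-ANEPPS (0.025 mg/ml). White matter received 10-Hz and/or 40-Hz electrical stimulation. Modafinil was bath-perfused and read at 15 min. Signal was ΔF/F.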

Thalamocortex [2] = assay: Induction of 40-Hz shock-stimulated C57BL/6 mouse thalamocortical activity assessed as increase in peak amplitude at 100 uM after 15 mins by voltage-sensitive dye imaging method; format: functional, Brain; procedure, shortened: as §1
Cortex [3] = assay: Induction of 40-Hz shock-stimulated Sprague-Dawley rat cortical activity assessed as increase in peak amplitude at 100 uM after 15 mins by voltage-sensitive dye imaging method; format: functional
Procedure, shortened: (§2)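 Rat barrel-cortex slices (300–450 μm) came from Sprague–Dawley rats of either sex, P10–18. Slices recovered at 35°C for ≥30 min, then were held in oxygenated ACSF (pH 7.4) at 32°C. Staining used RH 414 or di-4-ANEPPS (0.025 mg/ml). White matter was stimulated at 10 Hz or 40 Hz. Modafinil was applied for 15 min. Optical response was taken as fractional fluorescence ΔF/F.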

Thalamocortex [4] = assay: Induction of 10-Hz shock-stimulated C57BL/6 mouse thalamocortical activity assessed as increase in peak amplitude at 100 uM after 15 mins by voltage-sensitive dye imaging method; format: functional, Brain; procedure, shortened: as §1
Cortex [5] = assay: Induction of 10-Hz shock-stimulated Sprague-Dawley rat cortical activity assessed as increase in peak amplitude at 100 uM after 15 mins by voltage-sensitive dye imaging method; format: functional; procedure, shortened: as §2
Cortex [6] = assay: Induction of 10-Hz shock-stimulated Sprague-Dawley rat cortical activity assessed as increase in slope of rising phase after 15 mins by voltage-sensitive dye imaging method; format: functional; procedure, shortened: as §2
Thalamocortex [7] = assay: Induction of 40-Hz shock-stimulated C57BL/6 mouse thalamocortical activity assessed as increase in peak amplitude at 0.2 uM after 15 mins by voltage-sensitive dye imaging method; format: functional, Brain; procedure, shortened: as §1
Cortex [8] = assay: Induction of 40-Hz shock-stimulated Sprague-Dawley rat cortical activity assessed as increase in peak amplitude at 0.2 uM after 15 mins by voltage-sensitive dye imaging method; format: functional; procedure, shortened: as §2
Thalamocortex [9] = assay: Induction of 10-Hz shock-stimulated C57BL/6 mouse thalamocortical activity assessed as increase in peak amplitude at 0.2 uM after 15 mins by voltage-sensitive dye imaging method; format: functional, Brain; procedure, shortened: as §1
Cortex [10] = assay: Induction of 10-Hz shock-stimulated Sprague-Dawley rat cortical activity assessed as increase in peak amplitude at 0.2 uM after 15 mins by voltage-sensitive dye imaging method; format: functional; procedure, shortened: as §2
Thalamocortex [11] = assay: Induction of 10-Hz shock-stimulated C57BL/6 mouse thalamocortical activity assessed as increase in slope of rising phase at 0.2 uM after 15 mins by voltage-sensitive dye imaging method; format: functional, Brain; procedure, shortened: as §1
Cortex [12] = assay: Induction of 10-Hz shock-stimulated Sprague-Dawley rat cortical activity assessed as increase in slope of rising phase at 0.2 uM after 15 mins by voltage-sensitive dye imaging method; format: functional; procedure, shortened: as §2
Thalamocortex [13] = assay: Induction of 40-Hz shock-stimulated C57BL/6 mouse thalamocortical activity assessed as increase in slope of rising phase at 0.2 uM after 15 mins by voltage-sensitive dye imaging method; format: functional, Brain; procedure, shortened: as §1
Cortex [14] = assay: Induction of 40-Hz shock-stimulated Sprague-Dawley rat cortical activity assessed as increase in slope of rising phase at 0.2 uM after 15 mins by voltage-sensitive dye imaging method; format: functional; procedure, shortened: as §2
Thalamocortex [15] = assay: Effect on excitatory synaptic transmission in C57BL/6 mouse thalamocortical slices assessed as increase in input conductance in presence of GABAA, GABAB and NMDA blockers by single patch clamp recording; format: functional, Brain
Thalamocortex [16] = assay: Effect on paired-pulse ventrobasal stimulation induced excitatory postsynaptic current in 40-Hz shock-stimulated C57BL/6 mouse thalamocortical slices; format: functional, tissue-based; details: Brain
Thalamocortex [17] = assay: Effect on C57BL/6 mouse thalamocortical activity in presence of PKA inhibitor KT5720 by voltage-sensitive dye imaging method; format: functional; details: Brain
Thalamocortex [18] = assay: Effect on C57BL/6 mouse thalamocortical activity in presence of CaMK2 inhibitor KN93 by voltage-sensitive dye imaging method; format: functional; details: Brain
Rattus norvegicus [19] = species: Rattus norvegicus; assay: Increase in electronic coupling of Long-Evans rat inferior olivary neurons at 150 uM by single-patch clamp method; format: functional
Procedure, shortened: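 Paired patch recording was done at 32°C in ACSF. Hyperpolarizing current was injected into one neuron of a pair. Coupling coefficient = coupled-cell response ÷ injected-cell response, averaged over 10–20 trials. Measured before and after 150 μM modafinil; n = 7 pairs.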

Rattus norvegicus [20] = species: Rattus norvegicus; assay: Reduction of input resistance in Long-Evans rat inferior olivary neurons at 150 uM relative to control by single-patch clamp method; format: functional
Procedure, shortened: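 Input resistance was probed with hyperpolarizing current pulses before and after local application of modafinil (100–150 μM).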

Rattus norvegicus [21] = species: Rattus norvegicus; assay: Increase in electronic coupling of Long-Evans rat inferior olivary neurons in presence of CaMK2 inhibitor KN93 by single-patch clamp method; format: functional
Thalamocortex [22] = assay: Induction of 40-Hz shock-stimulated C57BL/6 mouse thalamocortical activity assessed as increase in slope of rising phase after 15 mins by voltage-sensitive dye imaging method; format: functional, Brain; procedure, shortened: as §1
Cortex [23] = assay: Induction of 40-Hz shock-stimulated Sprague-Dawley rat cortical activity assessed as increase in slope of rising phase after 15 mins by voltage-sensitive dye imaging method; format: functional; procedure, shortened: as §2
Rattus norvegicus [24] = species: Rattus norvegicus; assay: Increase in electronic coupling in Sprague-Dawley rat cortical interneurons assessed as input conductance change at 50 uM by […]; format: functional
Rattus norvegicus [25] = species: Rattus norvegicus; assay: Reversal of increase in electronic coupling in Sprague-Dawley rat cortical interneurons assessed as input conductance change at 50 uM in presence of gap junction inhibitor mefloquine by […]; format: functional
[26] = Increase in electronic coupling in Sprague-Dawley rat cortical interneurons assessed as coupling coefficient at 100 uM by […]; format: functional

NC(=O)C[S+]([O-])C(c1ccccc1)c1ccccc1 (stereo unspecified) [MODAFINIL]
Activity (Thalamocortex [1]): 31% | Activity (Thalamocortex [2]): 75% | Activity (Cortex [3]): 75% | Activity (Thalamocortex [4]): 65% | Activity (Cortex [5]): 65% | Activity (Cortex [6]): 31% | Activity (Thalamocortex [7]): 75% | Activity (Cortex [8]): 75% | Activity (Thalamocortex [9]): 70% | Activity (Cortex [10]): 70% | Activity (Thalamocortex [11]): 67% | Activity (Cortex [12]): 67% | Activity (Thalamocortex [13]): 35% | Activity (Cortex [14]): 35% | Activity (Thalamocortex [15]): 31% | Activity (Thalamocortex [16]): inactive | Activity (Thalamocortex [17]): Active | Activity (Thalamocortex [18]): inactive | Activity (Rattus norvegicus [19]): Active | Activity (Rattus norvegicus [20]): Active | Activity (Rattus norvegicus [21]): inactive | Activity (Thalamocortex [22]): 32% | Activity (Cortex [23]): 32% | Activity (Rattus norvegicus [24]): Active | Activity (Rattus norvegicus [25]): Active | Activity [26]: 70%
